According to ChEMBL document CHEMBL4680083, “Identification of Tricyclic Agonists of Sphingosine-1-phosphate Receptor 1 (S1P) Employing Ligand-Based Drug Design” (J Med Chem, 2016):
pEC50: −log10 of the molar value.

What was measured:
[1] = biological target: Sphingosine 1-phosphate receptor 1 (Homo sapiens, UniProt P21453); assay: Agonist activity at human S1P1 expressed in CHO cell membranes assessed as stimulation of [35S]-GTPgamma-S binding measured after 45 mins by liquid scintillation counting method; set-up: species or system Cell membrane
Sphingosine 1-phosphate receptor 1, sequence (P21453 whole entry): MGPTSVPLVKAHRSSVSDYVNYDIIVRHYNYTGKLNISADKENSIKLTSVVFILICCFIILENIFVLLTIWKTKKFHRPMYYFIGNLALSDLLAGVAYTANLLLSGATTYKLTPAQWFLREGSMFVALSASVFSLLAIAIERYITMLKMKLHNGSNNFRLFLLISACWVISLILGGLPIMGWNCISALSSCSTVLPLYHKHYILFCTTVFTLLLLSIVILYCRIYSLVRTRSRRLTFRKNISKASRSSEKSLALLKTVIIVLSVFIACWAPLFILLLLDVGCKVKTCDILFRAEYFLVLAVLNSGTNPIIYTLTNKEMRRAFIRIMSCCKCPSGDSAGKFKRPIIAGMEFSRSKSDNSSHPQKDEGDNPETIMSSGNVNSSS
How it was run: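 S1P1/CHO cell membranes at 3 μg protein/well with 3-fold compound dilutions. [35S]GTPγS 0.2 nM final, 45 min at room temperature. Filter-plate capture, water washes, scintillation counting. EC50 taken at 50% of each compound's own Ymax.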

[2] = biological target: Sphingosine 1-phosphate receptor 3 (Homo sapiens, UniProt Q99500); assay: Agonist activity at human S1P3 expressed in CHO cell membranes assessed as stimulation of [35S]-GTPgamma-S binding measured after 45 mins by liquid scintillation counting method; set-up: species or system Cell membrane
Sphingosine 1-phosphate receptor 3, sequence (Q99500 whole entry): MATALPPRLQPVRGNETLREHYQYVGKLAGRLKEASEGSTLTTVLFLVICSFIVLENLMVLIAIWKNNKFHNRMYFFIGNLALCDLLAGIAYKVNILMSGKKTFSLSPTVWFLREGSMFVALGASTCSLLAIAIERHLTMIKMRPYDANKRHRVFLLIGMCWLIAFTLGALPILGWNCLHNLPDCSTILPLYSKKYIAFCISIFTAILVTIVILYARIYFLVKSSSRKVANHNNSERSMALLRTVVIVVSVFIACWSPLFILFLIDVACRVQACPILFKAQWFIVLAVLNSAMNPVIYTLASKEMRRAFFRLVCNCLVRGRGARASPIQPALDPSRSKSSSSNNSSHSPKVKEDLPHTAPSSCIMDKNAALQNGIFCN

[3] = Selectivity index, ratio of EC50 for agonist activity at human S1P3 expressed in CHO cell membranes to EC50 for agonist activity at human S1P1 expressed in CHO cell membranes; format: cell-based
Rattus norvegicus [4] = assay: Reduction in circulating lymphocytes count in Lewis rat blood at 1 mg/kg, po measured at 4 hrs by hematology analyzer based analysis; format: functional; set-up: scale not given: the % may be the effect or the level left
How it was run: (§1)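 Lewis rats were given an oral dose as a solution or suspension in PEG300, with controls receiving vehicle only. Blood was taken by retro-orbital bleeding under isoflurane at 4 and 24 h. Lymphocytes were counted on a hematology analyzer. Reduction is relative to the vehicle group, averaged over the animals in each group (n = 3−4).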

[5] = Plasma concentration in Lewis rat at 1 mg/kg, po measured at 4 hr; format: ADME, organism-based; settings: for concentration at 4 h: Lewis, plasma
How it was run: (§2)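 Lewis rats received a single oral 1.0 mg/kg dose as solution or suspension in PEG300. Blood was drawn retro-orbitally under isoflurane at 4 h and 24 h, within the blood lymphocyte reduction study. n = 3−4 per group, group mean reported.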

Rattus norvegicus [6] = assay: Reduction in circulating lymphocytes count in Lewis rat blood at 1 mg/kg, po measured at 24 hrs by hematology analyzer based analysis; format: functional; set-up: scale not given: the % may be the effect or the level left; how it was run: as §1
[7] = Plasma concentration in Lewis rat at 1 mg/kg, po measured at 24 hrs; format: ADME, organism-based; settings: for concentration at 24 h: Lewis, plasma; for concentration / Cp: in vivo, 1 mg/kg, 24 h; for Cp: BLD = below limit of detection; how it was run: as §2
[8] = Ratio of plasma concentration in Lewis rat at 1 mg/kg, po measured at 4 hrs to plasma concentration in Lewis rat at 1 mg/kg, po measured at 24 hrs; format: ADME, organism-based; settings: in vivo

pEC50 [1]	pEC50 [2]	concentration at 4 h [5]	Ratio [8]	SMILES	Ratio EC50 [3]	Activity (Rattus norvegicus [4])	Activity (Rattus norvegicus [6])	further results
6.70	4.74	–	–	CS(=O)(=O)CCNC(=O)C(O)c1ccc2c(c1)CCc1c-2noc1-c1noc(-c2ccccc2)c1C(F)(F)F (stereo in doubt; 77) [listing 1 of 2 here]	–	–	–	–
8.80	< 4.20	–	–	CN1Cc2c(noc2-c2onc(-c3ccccc3)c2C(F)(F)F)-c2ccc(CN3CC(C(=O)O)C3)cc21	> 39000	–	–	–
8.89	5.36	34 nM	4	O=C(O)C1CN(Cc2ccc3c(c2)CCc2c(-c4onc(-c5ccccc5)c4C(F)(F)F)noc2-3)C1	3400	66%	79%	concentration at 24 h [7]: 8 nM
9.00	5.89	120 nM	120	O=C(O)C1CN(Cc2ccc3c(c2)CCc2c-3noc2-c2onc(-c3ccccn3)c2C(F)(F)F)C1	1300	82%	69%	concentration at 24 h [7]: 1 nM
7.59	4.80	–	7	O=C(O)[C@H]1CCCN(CC(O)c2ccc3c(c2)CCc2c-3noc2-c2noc(-c3ccccc3)c2C(F)(F)F)C1 (stereo in doubt; 76) [listing 1 of 2 here]	–	–	–	Activity (Rattus norvegicus [4]; 1 mg/kg, 4 h): 28%; Activity (Rattus norvegicus [6]; 1 mg/kg, 24 h): 20%; concentration [7]: 21 nM
8.82	4.59	28 nM	6	CC(C)Oc1ccc(-c2onc3c2CCc2cc(CN4CC(C(=O)O)C4)ccc2-3)cc1C(F)(F)F	17000	57%	21%	concentration at 24 h [7]: 5 nM
9.48	5.77	–	4	O=C(O)C[C@H]1CCCN(CC(O)c2ccc3c(c2)CCc2c-3noc2-c2noc(-c3ccccc3)c2C(F)(F)F)C1 (stereo in doubt; 74) [listing 1 of 2 here]	–	–	–	concentration ([5]; in vivo, 1 mg/kg, 4 h): 93 nM; Activity (Rattus norvegicus [6]; 1 mg/kg, 24 h): 87%; concentration [7]: 32 nM
7.51	4.92	–	–	O=C(O)C1CN(Cc2ccc3c(c2)CCCc2c(-c4noc(-c5ccccc5)c4C(F)(F)F)noc2-3)C1	390	–	–	–
8.89	5.55	110 nM	2	CC(C)Cc1ccc(-c2onc3c2CCc2cc(CN4CC(C(=O)O)C4)ccc2-3)cc1C(F)(F)F	2200	74%	76%	concentration at 24 h [7]: 50 nM
–	–	–	–	CS(=O)(=O)CCNC(=O)C(O)c1ccc2c(c1)CCc1c-2noc1-c1noc(-c2ccccc2)c1C(F)(F)F (stereo in doubt; 77) [listing 2 of 2 here]	90	–	–	–
9.24	5.34	190 nM	6	O=C(O)C1CN(Cc2ccc3c(c2)CCc2c-3noc2-c2snc(-c3ccccc3)c2C(F)(F)F)C1	7900	74%	69%	concentration at 24 h [7]: 32 nM
9.01	5.68	68 nM	4	O=C(O)C1CN(Cc2ccc3c(c2)CCc2c-3noc2-c2ccc(C3CCCCC3)c(C(F)(F)F)c2)C1	2100	35%	32%	concentration at 24 h [7]: 17 nM
8.17	4.49	21 nM	–	O=C(O)C1CN(Cc2ccc3c(c2)Cc2c-3noc2-c2noc(-c3ccccc3)c2C(F)(F)F)C1	4700	14%	3%	Cp [7]: Bld
7.29	4.64	–	–	O=C1NC(=O)C2(CN(Cc3ccc4c(c3)CCc3c-4noc3-c3noc(-c4ccccc4)c3C(F)(F)F)C2)N1	450	–	–	–
8.40	5.13	–	1	O=C(O)C[C@H]1CCCN(CC(O)c2ccc3c(c2)CCc2c-3noc2-c2noc(-c3ccccc3)c2C(F)(F)F)C1 (stereo in doubt; 73) [listing 1 of 2 here]	–	70%	–	concentration ([5]; in vivo, 1 mg/kg, 4 h): 190 nM; Activity (Rattus norvegicus [6]; 1 mg/kg, 24 h): 72%; concentration [7]: 160 nM
–	–	–	–	O=C(O)C[C@H]1CCCN(CC(O)c2ccc3c(c2)CCc2c-3noc2-c2noc(-c3ccccc3)c2C(F)(F)F)C1 (stereo in doubt; 73) [listing 2 of 2 here]	1900	–	–	–

pEC50 [1]	pEC50 [2]	concentration at 4 h [5]	Ratio [8]	SMILES	Ratio EC50 [3]	Activity (Rattus norvegicus [4])	Activity (Rattus norvegicus [6])	further results
–	–	–	–	O=C(O)[C@H]1CCCN(CC(O)c2ccc3c(c2)CCc2c-3noc2-c2noc(-c3ccccc3)c2C(F)(F)F)C1 (stereo in doubt; 76) [listing 2 of 2 here]	620	–	–	–
6.72	< 4.20	–	–	O=C(O)C1CN(Cc2ccc3c(c2)CCc2c-3n[nH]c2-c2onc(-c3ccccc3)c2C(F)(F)F)C1	> 330	–	–	–
–	–	–	–	O=C(O)C[C@H]1CCCN(CC(O)c2ccc3c(c2)CCc2c-3noc2-c2noc(-c3ccccc3)c2C(F)(F)F)C1 (stereo in doubt; 74) [listing 2 of 2 here]	5200	–	–	–
6.51	< 4.20	–	–	O=C(O)C1CN(Cc2ccc3c(c2)CCc2c-3noc2-c2cccc(C(F)(F)F)c2)C1	> 200	–	–	–
9.68	4.89	140 nM	3	O=C(O)[C@H]1CCCN(CC(O)c2ccc3c(c2)CCc2c-3noc2-c2noc(-c3ccccc3)c2C(F)(F)F)C1 (stereo in doubt; 75) [listing 1 of 2 here]	–	–	–	Activity (Rattus norvegicus [4]; 1 mg/kg, 4 h): 76%; Activity (Rattus norvegicus [6]; 1 mg/kg, 24 h): 76%; concentration [7]: 49 nM
7.48	5.80	–	–	O=C(O)C1CN(Cc2ccc3c(c2)OCCc2c(-c4noc(-c5ccccc5)c4C(F)(F)F)noc2-3)C1	48	–	–	–
7.62	4.96	–	–	CC(C)Oc1ccc(-c2onc3c2CCc2cc(CN4CC(C(=O)O)C4)ccc2-3)c(C(F)(F)F)c1	460	–	–	–
6.42	< 4.20	–	–	Cn1nc2c(c1-c1noc(-c3ccccc3)c1C(F)(F)F)CCc1cc(CN3CC(C(=O)O)C3)ccc1-2	> 170	–	–	–
–	–	–	–	O=C(O)[C@H]1CCCN(CC(O)c2ccc3c(c2)CCc2c-3noc2-c2noc(-c3ccccc3)c2C(F)(F)F)C1 (stereo in doubt; 75) [listing 2 of 2 here]	62000	–	–	–
–	–	2100 nM	3	O=C(O)C1CN(Cc2ccc(-c3noc(-c4onc(-c5ccccc5)c4C(F)(F)F)n3)cc2)C1	–	78%	91%	concentration at 24 h [7]: 700 nM
8.34	< 4.20	–	–	CC(C)Oc1ccc(-c2onc3c2CCc2cc(CN4CC(C(=O)O)C4)ccc2-3)cc1C#N	> 14000	-5%	12%	Cp ([5]; in vivo, 1 mg/kg, 4 h, BLD = below limit of detection): Bld; Cp [7]: Bld
–	–	–	–	CS(=O)(=O)CCNC(=O)C(O)c1ccc2c(c1)CCc1c-2noc1-c1noc(-c2ccccc2)c1C(F)(F)F (stereo in doubt; 78) [listing 1 of 2 here]	3900	–	–	–
7.68	< 4.20	–	–	Cn1nc(-c2noc(-c3ccccc3)c2C(F)(F)F)c2c1-c1ccc(CN3CC(C(=O)O)C3)cc1CC2	> 3000	–	–	–
8.80	4.85	–	–	CCOc1ccc(-c2onc3c2CCc2cc(CN4CC(C(=O)O)C4)ccc2-3)cc1OCC	8800	–	–	–
8.80	5.21	190 nM	–	CS(=O)(=O)CCNC(=O)C(O)c1ccc2c(c1)CCc1c-2noc1-c1noc(-c2ccccc2)c1C(F)(F)F (stereo in doubt; 78) [listing 2 of 2 here]	–	50%	43%	concentration at 24 h [7]: 26 nM
